# An excerpt weighted towards active compounds, which were near 1.3% of everything screened.
# Arr AP2 block – inhibitors of human beta-arrestin and AP2 interaction. FITC-arrestin peptide / GST-AP2 beads, flow cytometry; AP2 beta2 appendage carries R879A mutation. inhibition, % at 10 µM. hit rate 0.31% among 340,000;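 active means inhibition above a set limit, near 3 SD of compounds lacking own fluorescence, cut at about 54% in these data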;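 further: plate controls were DMSO wells for no effect and 5 µM unlabelled arrestin peptide for full effect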
#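 System: GST-AP2 R879A glutathione beads; medium: PBS, Tween 20 0.05%, BSA 0.1%; reagent: fluorescein-tagged arrestin peptide at 50 nM final; schedule: pre-incubation 12 min, peptide binding 1 h, room temperature; detection: flow cytometry, FL1 (488/535 nm); read-out: inhibition as reduced fluorescein signal on beads, percent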
# PLCg1 inh – blocks human PLC-gamma1 enzyme activity. AID 720700. purified PLC-gamma1, fluorogenic substrate, fluorescence. inhibition, % at 12.2 µM. hit rate 0.84% among 370,000
# PLCb3 inh – blocks human PLC-beta3 enzyme activity. Purified PLC-beta3, fluorogenic substrate, fluorescence. hit rate 0.18% among 370,000. inhibition, % at 12.2 µM. Q01970; in the data active means inhibition above about 11%;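 further: 0% = median of compound wells on plate and 100% = full blocker control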
# NTR1 ag – agonists of human neurotensin receptor NTR1; NTR1-U2OS beta-arrestin-GFP spot imaging, agonist mode; activation, % at 20 µM; hit rate 0.17% among 330,000;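 active means activation at or above 40% of the spot to cytoplasm intensity ratio, with at least 20 cells analyzed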;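 further: 0% = DMSO without peptide and 100% = 100 nM NTR1 peptide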
# PLCg1 ctr – inhibits human PLC-gamma1 in PLC-beta3 counter-screen | inhibition, % at 12.3 µM | shares compounds with PLCg1 inh | hit rate 3.1% among 3,300 | AID 743258 | purified PLC-gamma1, fluorogenic substrate, fluorescence
# PLCbeta3 conf – human PLC-beta3 inhibition, confirmation | shares compounds with PLCg1 inh | purified PLC-beta3, fluorogenic substrate fluorescence | inhibition, % at 12.3 µM | hit rate 1% among 3,300 | AID 743261; in the data active means inhibition above about 11%
# * = called active by the depositor; . = no result given. Unless noted, no stated cut-off is given here; in the data, active means inhibition above about 9.5%; inactive means the rest.
SMILES,Arr AP2 block,PLCg1 inh,PLCb3 inh,NTR1 ag,PLCg1 ctr,PLCbeta3 conf
O=C1CCCC(O)=C1N=Nc1c(Cl)cc(Cl)cc1Cl,0,10*,5,0,-4,-2
CCOc1ccc(C(=O)Nc2ccc(NC(=O)c3ccccc3)c(C)c2)cc1[N+](=O)[O-],-3,-2,-4,0,.,.
COc1ccc(C(=O)C2(C(=O)Nc3cc(C)cc(C)c3)CC(c3ccccn3)=NO2)cc1 (stereo not drawn),.,1,-2,.,.,.
CCn1c(SCC(=O)Nc2nc(C)c(C)s2)nnc1-c1cccnc1,-5,9.8*,0,-2,2,1
O=C(c1cccc(S(=O)(=O)N2CCN(c3ccc(F)cc3)CC2)c1)N1CCCC(C(F)(F)F)C1 (stereo not drawn),-13,10*,-4,0,14*,5
Cc1cccc(-n2c(Cc3ccccc3)nnc2SCC(=O)N2CCOCC2)c1,-5,14*,4,6,-5,-3
CCOC(=O)N1C(=O)C2(CCCCC2)N(c2ccccc2Cl)C1=S,3,11*,2,8,-2,1
COc1ccc(CC(=O)NCC2CCCN(Cc3cccc(C(F)(F)F)c3)C2)cc1 (stereo not drawn),39,11*,-3,-1,-7,0
C[C@H](CO)N1C[C@H](C)[C@@H](CN(C)CC2CC2)Oc2c(NS(=O)(=O)c3ccccc3)cccc2C1=O,-7,-2,-1,1,.,.
O=C(c1cccnc1)N1CCCC(Nc2ccc(F)cc2)C1 (stereo not drawn),21,15*,-4,-1,-1,-1
CCOc1ccc2nc(SCC(=O)NCc3ccc4c(c3)OCO4)[nH]c2c1,-5,13*,6,0,0,-19
CC(C)Oc1ccc(C(=O)Nc2ccc([N+](=O)[O-])cc2)cc1,1,10*,0,1,-3,-1
OC(COc1ccc(-c2ccccc2)cc1)CN1CCOCC1 (stereo not drawn),.,.,.,1,.,.
CCC(C)NC(=O)c1ccccc1NC(=O)COc1ccc(OC)cc1 (stereo not drawn),8,11*,6,0,-3,0
O=C(NCc1ccc(Cl)cc1)C1C2C=CC3(CN(Cc4ccccc4)C(=O)C13)O2 (stereo not drawn),.,2,2,.,.,.
O=C(CSc1nnnn1-c1ccccc1)Nc1ccc(Cl)cn1,-4,1,1,0,.,.
Cc1cccc(C(=O)N2CCN(c3ccc([N+](=O)[O-])c(NCc4ccco4)c3)CC2)c1,27,9.5*,-2,1,-2,-1
Cc1ccc(CN(C(=O)c2ccccc2[N+](=O)[O-])C2CCS(=O)(=O)C2)o1 (stereo not drawn),34,-1,-10,0,.,.
O=C(CSc1n[nH]c(=O)n1-c1ccccc1)Nc1ccccc1,13,15*,9,0,-10,-4
CCOC(=O)[C@]12CCCC3=C1N(CCC3)C(=O)[C@@H](CC(=O)NCCc1ccccc1OC)C2,.,1,4,.,.,.
CC(C(=O)c1ccc(-c2ccccc2)cc1)[n+]1cccc(NC(=O)c2ccccc2)c1 (stereo not drawn),-5,9.7*,2,-1,1,0
O=C(C[C@@H]1C/C=C\CCC(=O)OC[C@@H]2CCCN2C1=O)N[C@@H](CO)Cc1ccccc1,27,13*,12*,0,6,1
CCn1c2ccccc2c2cc(C=NNC(=O)c3ccoc3C)ccc21,.,-137,-182,.,.,.
CC12CCC(C(=O)Nc3ccc(SC(F)F)cc3)(CC1=O)C2(C)C (stereo not drawn),14,9.8*,10,2,-2,1
NS(=O)(=O)c1ccc(Oc2ccc(S(N)(=O)=O)cc2)cc1,-5,0,0,2,.,.
SMILES,Arr AP2 block,PLCg1 inh,PLCb3 inh,NTR1 ag,PLCg1 ctr,PLCbeta3 conf
COc1ccccc1CC(NC(C)=O)C(=O)NC1CCN(C(=O)Nc2ccc(F)cc2)CC1 (stereo not drawn),-1,11*,-9,5,-5,-1
COc1cc(/C=C2/CCCC(C(=O)C(F)(F)F)=C2O)ccc1O,-7,-2,-13,3,.,.
COc1ccc(CN2C(=O)N3Cc4ccccc4C3CS2(=O)=O)cc1 (stereo not drawn),.,0,0,.,.,.
COc1ccc(S(=O)(=O)N2CCc3ccccc3C2)cc1OC,-2,13*,5,2,-4,-4
Cc1ccc(OC(C)C(=O)N(Cc2cccs2)C2CCS(=O)(=O)C2)cc1C (stereo not drawn),-8,9.8*,-2,0,0,2
N=c1sccn1CC(=O)NC(=O)NC1CCCC1,38,17*,4,0,3,4
CCCC[C@H](C(=O)N(C)c1cccc(OC)c1)[C@@H](O)c1ccc2ccccc2c1,.,2,3,.,.,.
Cc1cccc(S(=O)(=O)N2CCCc3ccccc32)c1,-9,9.6*,-6,2,-2,4
C[C@@H](NC(=O)C[C@@H]1C[C@@H]2c3cc(NS(=O)(=O)c4ccc(F)cc4)ccc3O[C@@H]2[C@@H](CO)O1)c1ccccc1,.,1,4,.,.,.
Cc1cc(NC(=O)C2C3C(=O)N(Cc4ccc(Cl)cc4)C(C(=O)NC4CCCCC4)C34C=CC2(C)O4)no1 (stereo not drawn),-7,1,6,1,.,.
O=C(O)C(Cc1ccccc1)n1cnnn1 (stereo not drawn),2,10*,5,0,-5,-2
Cc1cc(Nc2cccc(Br)c2)cc(=O)n1-c1cccc(Br)c1,.,-7,-12,.,.,.
CN(C)c1nc(Oc2ccc(=O)n(-c3ccccc3)n2)nc(N2CCOCC2)n1,19,13*,-2,9,-6,0
O=C(Nc1cccc(O)c1)c1ccc(S(=O)(=O)N2CCCCCC2)cc1,3,11*,-2,0,1,-4
CCN1CCN(C(=S)NC(=O)c2cc(OC)c(OC)c(OC)c2)CC1,-18,3,-7,1,.,.
O=C(c1cnc(-c2ccccc2)s1)c1ccc(Cl)cc1Cl,7,9.7*,2,2,-2,-2
C=CCn1c(Cc2cccs2)nnc1SCC(=O)Nc1ccc(OCc2ccccc2)cc1,.,0,-2,.,.,.
Cc1nn(Cc2ccccc2)c(C)c1/C=N/NC(=O)CNc1cccc(C(F)(F)F)c1,25,9.6*,0,7,-11,-5
COc1ccccc1CCNC(=O)C1CCC(=O)N(Cc2cccc(F)c2)C1 (stereo not drawn),-18,0,-5,-1,.,.
CN1C(=O)c2cc(NC(=O)Nc3ccccc3F)ccc2OC[C@H]2O[C@@H](CC(=O)NCc3ccc(-c4ccccc4)cc3)CC[C@@H]21,.,12*,10,.,13*,12*
O=C(O/N=C1\CCCc2ccccc21)c1cccc(Cl)c1,4,9.6*,11*,4,-4,-2
CN(Cc1ccccc1)C(=O)OCc1cn(Cc2ccc(Cl)cc2)nn1,.,-3,-1,.,.,.
COc1ccc(CNC2CCC23CCC(C)CC3)cc1OC (stereo not drawn),.,-1,1,.,.,.
Cc1ccc(C(OCC(O)CNCc2ccc(F)cc2)c2ccccc2)cc1 (stereo not drawn),28,17*,10,33,3,5
Cc1cnnc2c1-c1nonc1CC2,3,4,0,0,.,.

# Assay outcomes from PubChem.
